Measurements published in ChEMBL document CHEMBL3352498, “Membrane active phenylalanine conjugated lipophilic norspermidine derivatives with selective antibacterial activity” (J Med Chem, 2014).
In brackets after ≈: the same amount, converted by molar mass. Activity calls are given as the source filed them. No cut-off for these calls is given here.

Assays:
Staphylococcus aureus [1] = assay: Antimicrobial activity against methicillin-resistant Staphylococcus aureus ATCC 33591 after 24 hrs by broth microdilution method; assay type: functional; conditions: ATCC 33591, 24 h
Summary of the method: (§1)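 Broth microdilution per CLSI, 24 h at 37 °C. Inoculum is a 6 h 37 °C culture diluted to ~10^5 CFU/mL (yeast–dextrose broth for MRSA and K. pneumoniae). 50 μL of 2-fold dilutions in water plus 150 μL bacteria. Read by OD600, triplicates, run at least twice. MIC is taken from a sigmoidal fit as the point where OD equals the bacteria-free control.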

[2] = Critical micelle concentration of the compound; assay type: ADME
Summary of the method: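 Static light scattering at 90° (excitation and emission 400 nm) on compound dissolved at 500 μg/mL in yeast–dextrose broth at room temperature, measured over successive dilutions; cmc taken from the inflection point where intensity rises steeply then falls after a local maximum.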

Staphylococcus aureus [3] = assay: Antimicrobial activity against Staphylococcus aureus MTCC 737 after 24 hrs by broth microdilution method; assay type: functional; conditions: MTCC 737, 24 h
Summary of the method: (§2)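 Broth microdilution per CLSI: 6 h cultures (37 °C) diluted to ~10^5 CFU/mL; 2-fold serial dilutions in sterile water added to bacteria; 24 h at 37 °C; OD600 read. Triplicates, experiment done at least twice; mean OD vs concentration fitted sigmoidally, MIC taken where OD matched the no-bacteria control. E. coli grown in LB broth, S. aureus in yeast–dextrose broth.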

Enterococcus faecium [4] = assay: Antimicrobial activity against vancomycin-resistant Enterococcus faecium ATCC 51559 after 24 hrs by broth microdilution method; assay type: functional; conditions: ATCC 51559, 24 h; summary of the method: as §1
Enterococcus faecium [5] = assay: Antimicrobial activity against Enterococcus faecium ATCC 19634 after 24 hrs by broth microdilution method; assay type: functional; conditions: ATCC 19634, 24 h
Escherichia coli [6] = assay: Antimicrobial activity against Escherichia coli MTCC 443 after 24 hrs by broth microdilution method; assay type: functional; conditions: MTCC 443, 24 h; summary of the method: as §2
Klebsiella pneumoniae = assay: Antimicrobial activity against beta-lactam-resistant Klebsiella pneumoniae ATCC 700603 after 24 hrs by broth microdilution method; assay type: functional; conditions: ATCC 700603, 24 h; summary of the method: as §1
[7] = Hemolytic activity in human erythrocytes after 1 hr by spectrophotometry; assay type: ADME, cell-based, Erythrocyte
Summary of the method: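 Fresh heparinised human erythrocytes suspended to 5 vol % in PBS pH 7.4, mixed with serially diluted compound, 1 h at 37 °C; no-compound and 1 vol % Triton X-100 controls. Supernatant A540 after centrifugation gave % hemolysis; triplicates averaged, sigmoidal fit gave HC50.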

Staphylococcus aureus [8] = assay: Bactericidal activity against Staphylococcus aureus MTCC 737 assessed as log reduction in CFU/ml at 6 times MIC by time-kill assay relative to control; assay type: functional
Escherichia coli [9] = assay: Antimicrobial activity against Escherichia coli MTCC 443 assessed as leakage of K+ at 12 times MIC using PBFI-AM by fluorescence spectroscopy; assay type: functional, organism-based
Staphylococcus aureus [10] = assay: Antimicrobial activity against Staphylococcus aureus MTCC 737 assessed as membrane depolarization at 12 times MIC using DiSC3 by fluorescence spectroscopy; assay type: functional, organism-based
Summary of the method: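 Mid-log S. aureus washed and resuspended in 5 mM HEPES, 5 mM glucose, 100 mM KCl (1:1:1); 2 μM DiSC3(5) added, 20 min preincubation.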

Escherichia coli [11] = assay: Antimicrobial activity against Escherichia coli MTCC 443 assessed as membrane permeabilization at 12 times MIC by propidium iodide staining method; assay type: functional, organism-based
Staphylococcus aureus [12] = assay: Ratio of MIC for Staphylococcus aureus MTCC 737 after 4 hrs in presence of 50% human plasma to MIC for Staphylococcus aureus MTCC 737 after 4 hrs; assay type: functional
Summary of the method: (§3)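 Compound mixed 1:1 with fresh human plasma (50% plasma) and held at 37 °C; at 0, 2, 4, 6, 12 and 24 h aliquots were diluted 2-fold in 0.9% saline.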

Staphylococcus aureus [13] = assay: Antimicrobial activity against Staphylococcus aureus MTCC 737 assessed as leakage of K+ at 12 times MIC using PBFI-AM by fluorescence spectroscopy; assay type: functional, organism-based
Staphylococcus aureus [14] = assay: Antimicrobial activity against Staphylococcus aureus MTCC 737 assessed as membrane permeabilization at 12 times MIC by propidium iodide staining method; assay type: functional, organism-based
Staphylococcus aureus [15] = assay: Ratio of MIC for Staphylococcus aureus MTCC 737 after 2 hrs in presence of 50% human plasma to MIC for Staphylococcus aureus MTCC 737 after 2 hrs; assay type: functional; summary of the method: as §3

SMILES	MIC (Staphylococcus aureus [1])	CMC [2]	MIC (Staphylococcus aureus [3])	MIC (Enterococcus faecium [4])	MIC (Enterococcus faecium [5])	MIC (Escherichia coli [6])	MIC (Klebsiella pneumoniae)	HC50 at 1 h [7]	FC (Staphylococcus aureus [8])	Activity (Escherichia coli [9])	Activity (Staphylococcus aureus [10])	Activity (Escherichia coli [11])	fold change (FC) (Staphylococcus aureus [12])	Activity (Staphylococcus aureus [13])	Activity (Staphylococcus aureus [14])	fold change (FC) (Staphylococcus aureus [15])
CCCCCCCCCCCCCCCCCC(=O)N(CCCNC(=O)[C@@H](N)Cc1ccccc1)CCCNC(=O)[C@@H](N)Cc1ccccc1.O=C(O)C(F)(F)F.O=C(O)C(F)(F)F	5.2 µg/mL	20 µg/mL	11 µg/mL	2.9 µg/mL	10 µg/mL	248 µg/mL	87 µg/mL	65 µg/mL	–	–	–	–	–	–	–	–
CCCCCCCCCCCCCCCCCC(=O)N(CCCN)CCCN.O=C(O)C(F)(F)F.O=C(O)C(F)(F)F	19 µg/mL	–	21 µg/mL	11 µg/mL	21 µg/mL	26 µg/mL	106 µg/mL	42 µg/mL	–	–	–	–	–	–	–	–
N[C@@H](Cc1ccccc1)C(=O)NCCCN(CCCNC(=O)[C@@H](N)Cc1ccccc1)C(=O)Cc1cccc2ccccc12.O=C(O)C(F)(F)F.O=C(O)C(F)(F)F	–	–	> 250 µg/mL	> 250 µg/mL	> 250 µg/mL	> 250 µg/mL	> 250 µg/mL	–	–	–	–	–	–	–	–	–
CCCCCCCCCCCC(=O)N(CCCNC(=O)[C@@H](N)Cc1ccccc1)CCCNC(=O)[C@@H](N)Cc1ccccc1.O=C(O)C(F)(F)F.O=C(O)C(F)(F)F	3.3 µg/mL	40 µg/mL	3.6 µg/mL	2.3 µg/mL	4 µg/mL	10 µg/mL	8 µg/mL	171 µg/mL	3	Active	Active	Active	4	Active	Active	2
CCCCCCCCCCCC(=O)N(CCCN)CCCN.O=C(O)C(F)(F)F.O=C(O)C(F)(F)F	53 µg/mL	–	45 µg/mL	57 µg/mL	62 µg/mL	108 µg/mL	163 µg/mL	107 µg/mL	–	–	–	–	–	–	–	–
CN[C@H](CC(C)C)C(=O)N[C@H]1C(=O)N[C@@H](CC(N)=O)C(=O)N[C@H]2C(=O)N[C@H]3C(=O)N[C@H](C(=O)N[C@H](C(=O)O)c4cc(O)cc(O)c4-c4cc3ccc4O)[C@H](O)c3ccc(c(Cl)c3)Oc3cc2cc(c3O[C@@H]2O[C@H](CO)[C@@H](O)[C@H](O)[C@H]2O[C@H]2C[C@](C)(N)[C@H](O)[C@H](C)O2)Oc2ccc(cc2Cl)[C@H]1O [VANCOMYCIN]	0.8 µg/mL (≈ 0.552 µM)	–	0.8 µg/mL (≈ 0.552 µM)	> 1000 µg/mL	0.8 µg/mL (≈ 0.552 µM)	–	–	–	–	–	–	–	–	–	–	–
CCCCCCCCCC(=O)N(CCCN)CCCN.O=C(O)C(F)(F)F.O=C(O)C(F)(F)F	137 µg/mL	–	240 µg/mL	250 µg/mL	> 250 µg/mL	231 µg/mL	> 250 µg/mL	> 500 µg/mL	–	–	–	–	–	–	–	–
CCCCCCCCCCCCCC(=O)N(CCCN)CCCN.O=C(O)C(F)(F)F.O=C(O)C(F)(F)F	15 µg/mL	–	18 µg/mL	23 µg/mL	27 µg/mL	28 µg/mL	47 µg/mL	72 µg/mL	–	–	–	–	–	–	–	–
